From ChEMBL document CHEMBL1140844, “2-[(3-Methoxyphenylethyl)phenoxy]-based ABCB1 inhibitors: effect of different basic side-chains on their biological properties” (J Med Chem, 2008)

Tests used:
[1] = target: T1, ATP-dependent translocase ABCB1 (Homo sapiens, UniProt P08183); assay: Inhibition of ABCB1-mediated [3H]vinblastine transportation in human Caco-2 cells; format: cell-based
Procedure, shortened: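 Caco-2 monolayers grown 21 days (TEER >800 Ω × cm²). 20 nM [3H]vinblastine added to the basolateral side with or without compound (200 nM–400 µM) for 120 min at 37 °C. Appearance on the apical side measured by scintillation counting. IC50 from nonlinear fit. Mean of three experiments, triplicate samples.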

[2] = tested on: Caco-2; assay: Ratio of apparent permeability from basolateral to apical over apical to basolateral side of human Caco-2 cells after 120 mins by UV-visible spectroscopy; conditions: caco-2, 2 h
[3] = target: T2, ABCG2 (Homo sapiens, UniProt Q9UNQ0); assay: Inhibition of ABCG2 in human Caco-2 cells assessed as [3H]mithoxatrone accumulation at 100 uM; format: cell-based; conditions: probe [3H]mithoxatrone
T2 sequence (Q9UNQ0 whole entry): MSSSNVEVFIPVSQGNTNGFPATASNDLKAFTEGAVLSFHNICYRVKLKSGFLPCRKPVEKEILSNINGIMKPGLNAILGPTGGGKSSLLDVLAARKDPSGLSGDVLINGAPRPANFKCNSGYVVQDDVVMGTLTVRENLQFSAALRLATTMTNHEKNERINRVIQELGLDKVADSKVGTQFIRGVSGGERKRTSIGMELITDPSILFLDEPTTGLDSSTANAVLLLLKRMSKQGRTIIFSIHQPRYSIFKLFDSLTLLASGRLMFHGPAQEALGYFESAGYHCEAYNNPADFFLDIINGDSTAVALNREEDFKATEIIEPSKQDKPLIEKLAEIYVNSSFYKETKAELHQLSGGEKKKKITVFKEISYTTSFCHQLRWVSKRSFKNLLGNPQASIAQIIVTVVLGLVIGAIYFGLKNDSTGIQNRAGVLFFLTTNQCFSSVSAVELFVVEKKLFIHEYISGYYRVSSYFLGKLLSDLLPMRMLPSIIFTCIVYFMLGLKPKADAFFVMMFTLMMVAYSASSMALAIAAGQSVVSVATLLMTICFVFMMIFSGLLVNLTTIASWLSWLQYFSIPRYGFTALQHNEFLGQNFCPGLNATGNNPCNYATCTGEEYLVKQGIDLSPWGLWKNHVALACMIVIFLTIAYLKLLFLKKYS
Procedure, shortened: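 Caco-2 monolayers grown 21 days (TEER >800 Ω × cm²). 20 nM [3H]mitoxantrone added basolaterally with or without compound at 100 µM, 120 min at 37 °C. Apical appearance measured by scintillation counting. Result is % inhibition from the radioactivity difference with and without compound.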

[4] = target: T1, ATP-dependent translocase ABCB1; assay: Inhibition of ABCB1 transfected in MDCK cells assessed as increase in calcein-AM accumulation; format: cell-based
[5] = target: T3, D(2) dopamine receptor (Homo sapiens, UniProt P14416); assay: Displacement of [3H]spiroperidol from human cloned dopaminergic D2 receptor expressed in rat C6 cells; format: cell-based
[6] = target: T4, 5-hydroxytryptamine receptor 1A (Homo sapiens, UniProt P08908); assay: Displacement of [3H]8-OH-DPAT from human cloned 5-HT1A receptor expressed in human HeLa cells; format: cell-based
T4 sequence (P08908 whole entry): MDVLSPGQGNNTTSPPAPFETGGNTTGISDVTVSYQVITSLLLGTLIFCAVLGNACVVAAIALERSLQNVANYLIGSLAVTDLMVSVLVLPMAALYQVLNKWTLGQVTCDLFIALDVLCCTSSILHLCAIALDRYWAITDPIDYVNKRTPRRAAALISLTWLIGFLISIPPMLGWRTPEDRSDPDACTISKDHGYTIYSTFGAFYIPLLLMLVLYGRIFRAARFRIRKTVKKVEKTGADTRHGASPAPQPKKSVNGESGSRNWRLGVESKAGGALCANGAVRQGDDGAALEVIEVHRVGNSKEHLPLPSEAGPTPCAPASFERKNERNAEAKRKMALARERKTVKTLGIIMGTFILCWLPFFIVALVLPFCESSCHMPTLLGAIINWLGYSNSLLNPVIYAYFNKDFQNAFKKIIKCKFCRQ
Procedure, shortened: (§1)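 Compounds at 0.1 nM–10 µM in 50 mM Tris-HCl pH 7.4, 5 mM MgSO4, 120 min at 37 °C. Filtered on PEI-soaked GF/C. Nonspecific binding with 10 µM 8-OH-DPAT. […] Mean of three experiments, triplicate samples.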

[7] = target: T1, ATP-dependent translocase ABCB1; assay: Inhibition of ABCB1 in human Caco-2 cells assessed as ATPase activation at 100 uM after 2 hrs; format: cell-based; conditions: caco-2, 2 h
Procedure, shortened: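 Caco-2 cells seeded at 2 × 10⁴ cells/well and held overnight at 37 °C, 5% CO2. Exposed to compound in complete medium for 2 h at 37 °C. Cells then lysed and ATP read by luciferase luminescence after 10 min dark adaptation. Tested at 100 µM; a positive response is reported as a percentage.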

[8] = target: T5, 5-hydroxytryptamine receptor 1A (Homo sapiens) (UniProt P08908); assay: Displacement of [3H]8-OH-DPAT from human cloned 5-HT1A receptor expressed in human HeLa cells at 10 uM; format: cell-based; procedure, shortened: as §1
T5 sequence (whole entry): T4 sequence (P08908 whole entry)

[9] = target: T3, D(2) dopamine receptor; assay: Displacement of [3H]spiroperidol from human cloned dopaminergic D2 receptor expressed in rat C6 cells at 10 uM; format: cell-based
Procedure, shortened: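 Buffer was 50 mM Tris, 10 mM MgCl2, 1 mM EDTA, pH 7.4. Incubated 60 min at 27 °C, then filtered on PEI-soaked GF/C. Nonspecific binding with 10 µM haloperidol.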

[10] = target: T6, Broad substrate specificity ATP-binding cassette transporter ABCG2 (Homo sapiens, UniProt Q9UNQ0); assay: Inhibition of ABCG2
T6 sequence (Q9UNQ0 whole entry): T2 sequence (Q9UNQ0 whole entry)

[11] = target: T1, ATP-dependent translocase ABCB1; assay: Inhibition of ABCB1

T1 sequence (P08183 whole entry): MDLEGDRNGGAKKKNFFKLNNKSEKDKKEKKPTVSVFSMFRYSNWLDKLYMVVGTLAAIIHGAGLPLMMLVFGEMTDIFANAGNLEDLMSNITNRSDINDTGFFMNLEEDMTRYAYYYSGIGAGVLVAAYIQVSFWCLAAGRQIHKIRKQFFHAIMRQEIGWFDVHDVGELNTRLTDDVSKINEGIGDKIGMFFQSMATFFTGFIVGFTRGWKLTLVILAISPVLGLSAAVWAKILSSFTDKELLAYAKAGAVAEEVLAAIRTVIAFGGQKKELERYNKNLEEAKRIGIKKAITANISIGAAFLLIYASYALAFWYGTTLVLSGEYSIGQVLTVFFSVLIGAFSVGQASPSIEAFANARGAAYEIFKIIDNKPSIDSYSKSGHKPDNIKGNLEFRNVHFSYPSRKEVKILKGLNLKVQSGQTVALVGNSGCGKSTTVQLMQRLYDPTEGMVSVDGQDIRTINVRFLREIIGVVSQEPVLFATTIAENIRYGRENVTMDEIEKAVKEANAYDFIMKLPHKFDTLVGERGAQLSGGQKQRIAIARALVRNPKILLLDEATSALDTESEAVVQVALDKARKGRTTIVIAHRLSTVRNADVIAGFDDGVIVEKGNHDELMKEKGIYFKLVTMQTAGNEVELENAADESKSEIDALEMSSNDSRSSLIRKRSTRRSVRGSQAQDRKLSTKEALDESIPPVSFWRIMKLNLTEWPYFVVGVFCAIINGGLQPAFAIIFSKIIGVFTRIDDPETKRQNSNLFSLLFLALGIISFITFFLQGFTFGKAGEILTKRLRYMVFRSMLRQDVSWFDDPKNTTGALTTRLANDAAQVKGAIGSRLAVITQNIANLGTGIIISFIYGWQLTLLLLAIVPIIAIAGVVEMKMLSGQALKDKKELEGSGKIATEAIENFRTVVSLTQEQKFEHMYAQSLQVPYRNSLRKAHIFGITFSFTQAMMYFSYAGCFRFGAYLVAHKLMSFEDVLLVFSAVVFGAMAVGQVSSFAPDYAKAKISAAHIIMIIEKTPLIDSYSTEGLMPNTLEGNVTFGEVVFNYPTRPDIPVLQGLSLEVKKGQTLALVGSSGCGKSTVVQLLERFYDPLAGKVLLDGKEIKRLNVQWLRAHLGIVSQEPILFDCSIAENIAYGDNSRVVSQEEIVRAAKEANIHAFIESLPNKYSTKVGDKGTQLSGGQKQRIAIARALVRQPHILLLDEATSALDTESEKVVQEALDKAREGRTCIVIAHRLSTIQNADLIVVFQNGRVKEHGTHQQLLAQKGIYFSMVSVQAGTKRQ
T3 sequence (P14416 whole entry): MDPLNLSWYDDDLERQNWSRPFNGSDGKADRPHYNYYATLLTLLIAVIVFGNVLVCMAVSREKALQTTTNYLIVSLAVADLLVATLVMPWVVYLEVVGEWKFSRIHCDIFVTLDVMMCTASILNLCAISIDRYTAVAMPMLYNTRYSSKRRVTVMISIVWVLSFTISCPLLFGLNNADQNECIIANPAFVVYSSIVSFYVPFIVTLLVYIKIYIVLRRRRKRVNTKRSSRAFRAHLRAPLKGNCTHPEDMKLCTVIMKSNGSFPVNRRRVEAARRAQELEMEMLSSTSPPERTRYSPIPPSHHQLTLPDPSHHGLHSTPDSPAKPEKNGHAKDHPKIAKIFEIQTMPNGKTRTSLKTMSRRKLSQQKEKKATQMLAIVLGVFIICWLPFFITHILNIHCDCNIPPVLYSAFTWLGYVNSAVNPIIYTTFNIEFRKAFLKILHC

| IC50 [10] | IC50 [11] | SMILES | IC50 [1] | Ratio [2] | inhibition at 100 µM [3] | IC50 [4] | Ki [5] | Ki [6] | Activity [7] | inhibition [8] | inhibition [9] |
| --- | --- | --- | --- | --- | --- | --- | --- | --- | --- | --- | --- |
| – | – | COc1cccc(CCc2ccccc2OCCCCN2CCN(c3ncccn3)CC2)c1 | 200 nM | 8.2 | 16% | 1170 nM | 854 nM | 558 nM | Not Active | – | – |
| – | – | COc1cccc(CCc2ccccc2OCCCCN2CCN(c3cccc(C(F)(F)F)c3)CC2)c1 | 750 nM | 4.4 | 24% | 1790 nM | > 1000 nM | > 5000 nM | Not Active | 36% | 27% |
| 150000 nM | 650 nM | COc1cccc(CCc2ccccc2OCc2ccc(OC)c(OC)c2)c1 | – | – | – | – | – | – | – | – | – |
| 1500 nM | 85 nM | COc1cccc(CCc2ccccc2NCc2cccc(OC)c2OC)c1 | – | – | – | – | – | – | – | – | – |
